Assay results: ChEMBL document CHEMBL1140550, “New 'chemical probes' to examine the role of the hFPRL1 (or ALXR) receptor in inflammation” (Bioorg Med Chem Lett, 2007)
pEC50, pIC50: −log10 of the molar value. Active and inactive are the calls of the source. The calls are words filed in the database; no cut-off is given here.

Experiments:
[1] = target: T1, N-formyl peptide receptor 2 (Homo sapiens, UniProt P25090); assay: Agonist activity at human recombinant FPRL1 expressed in CHO cells assessed as calcium flux by aequorin based bioluminescence assay; type: functional, cell-based
T1 sequence (P25090 whole entry): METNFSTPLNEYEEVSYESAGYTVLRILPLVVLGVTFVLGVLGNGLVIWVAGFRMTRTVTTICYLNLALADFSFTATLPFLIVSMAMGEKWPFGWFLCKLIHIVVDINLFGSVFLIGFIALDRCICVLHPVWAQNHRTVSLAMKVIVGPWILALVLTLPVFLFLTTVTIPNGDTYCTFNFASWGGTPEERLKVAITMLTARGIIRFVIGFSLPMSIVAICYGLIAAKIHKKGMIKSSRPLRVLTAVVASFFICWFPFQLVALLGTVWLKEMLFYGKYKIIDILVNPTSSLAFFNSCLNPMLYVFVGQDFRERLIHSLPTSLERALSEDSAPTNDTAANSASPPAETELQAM
Procedure, shortened: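 EC50 from Ca2+ flux in recombinant CHO cells co-expressing human FPRL1, Gα15 protein and aequorin. Values without standard deviation are the mean of two data points.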

[2] = Inhibition of fMLP-induced human PMN migration after 45 mins; type: functional; conditions: 0.75 h
Procedure, shortened: (§1)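 Human polymorphonuclear neutrophils from at least three donors, exposed to compound (final DMSO 0.1%). Migration toward a gradient of IL-8 or fMLP chemo-attractant (10 nM each) followed by fluorescence. Mean IC50 reported.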

[3] = Inhibition of IL8-induced human PMN migration after 45 mins; type: functional; conditions: 0.75 h; procedure, shortened: as §1
[4] = system: Blood; assay: Stimulation of IL6 secretion in human whole blood after 18 hrs; type: functional, tissue-based
Procedure, shortened: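 Heparinized human whole blood, 50% final, preincubated with compound for 1 h at 37 °C, 5% CO2, then stimulated with IL-1β (300 pM final) for 18 h. Final DMSO 0.1%. IL-6 in supernatant/plasma measured by electrochemiluminescence immunoassay.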

[5] = target: T2, fMet-Leu-Phe receptor (Homo sapiens, UniProt P21462); assay: Agonist activity at human recombinant FPR expressed in CHO cells assessed as calcium flux by aequorin based bioluminescence assay; type: functional, cell-based
T2 sequence (P21462 whole entry): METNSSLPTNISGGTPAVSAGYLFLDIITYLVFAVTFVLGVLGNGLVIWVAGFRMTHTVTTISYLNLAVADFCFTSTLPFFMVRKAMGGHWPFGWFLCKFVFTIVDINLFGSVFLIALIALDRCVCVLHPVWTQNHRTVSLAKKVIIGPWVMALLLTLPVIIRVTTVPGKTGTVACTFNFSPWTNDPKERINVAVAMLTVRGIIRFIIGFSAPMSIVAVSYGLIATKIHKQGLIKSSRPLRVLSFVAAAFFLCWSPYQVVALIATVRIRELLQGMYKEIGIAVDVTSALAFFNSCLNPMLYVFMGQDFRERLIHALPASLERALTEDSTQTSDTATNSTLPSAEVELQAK
Procedure, shortened: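 CHO cells stably transfected with human FPR, aequorin and Gα15 protein; EC50 derived from Ca2+ flux read by aequorin luminescence.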

pEC50 [1] | pIC50 [2] | pIC50 [3] | pEC50 [5] | Structure (SMILES) | Activity [4]
< 5.00 | – | – | – | CC(C)c1c(NC(=O)Nc2ccccc2Cl)c(=O)n(-c2ccccc2)n1C | –
– | 6.19 | 6.62 | – | CC(C)c1c(NC(=O)Nc2ccc(Cl)cc2)c(=O)n(-c2ccccc2)n1C | Active
5.73 | – | – | < 5.00 | CCc1nc2ccccc2n1[C@@H]1CCN(C(=O)c2nc3ccc(OC)cc3[nH]2)C1 | –
